What all share (assay type): functional
Assay [1] deals with Streptococcus pyogenes. As to the kind of experiment: Antimicrobial activity against Streptococcus pyogenes clinical isolate expressing mef(A) gene by broth microdilution method. The method, boiled down: (§1)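 Clinical isolates were subcultured from -70°C or 4°C storage onto horse blood agar and grown overnight at 36°C in 5 to 6% CO2. MICs were then measured by CLSI broth microdilution. mef presence was screened by a TaqMan plus/minus assay, and the mef subclass was assigned by sequencing.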

Assay [2] deals with Streptococcus pyogenes. Nature of the assay: Antimicrobial activity against Streptococcus pyogenes clinical isolate expressing mef(E) gene by broth microdilution method. The method, boiled down: as §1
Assay [3] relates to Streptococcus pyogenes. Nature of the assay: Antimicrobial activity against Streptococcus pyogenes clinical isolate expressing mosaic variant of mef gene by broth microdilution method. The method, boiled down:
as §1
Background: In broth dilution the organism is exposed to a series of concentrations in liquid medium.

Values after ≈ are worked out from the molar mass of the structure shown.

As a reminder, the MIC is the lowest concentration found to suppress growth. For orientation: MIC50 means an inhibitory concentration at the 50% level, which refers to growth in some studies and to a panel of isolates in others. Low values mean greater potency, high ones weaker potency. What is called MIC90 is the lowest concentration that inhibits either 90% of growth or 90% of the strains tested, depending on the study. Read a low MIC90 as higher susceptibility.

For the compound `CN(C)[C@@H]1C(O)=C(C(N)=O)C(=O)[C@@]2(O)C(O)=C3C(=O)c4c(O)cccc4[C@@](C)(O)[C@H]3C[C@@H]12` [TETRACYCLINE], in the assay on Streptococcus pyogenes [1], the MIC amounted to 0.25 µg/mL (≈ 0.563 µM), the MIC50 turned out to be 0.25 µg/mL (≈ 0.563 µM) and the MIC90 turned out to be 0.25 µg/mL (≈ 0.563 µM). In addition, in the assay on Streptococcus pyogenes [2], the MIC50 is 32 µg/mL (≈ 72 µM) and the MIC90 stood at 32 µg/mL (≈ 72 µM). In the assay on Streptococcus pyogenes [3], the MIC came to 32 µg/mL (≈ 72 µM), the MIC50 was 32 µg/mL (≈ 72 µM) and the MIC90 came to 32 µg/mL (≈ 72 µM).

`CC[C@H]1OC(=O)[C@H](C)[C@@H](O[C@H]2C[C@@](C)(OC)[C@@H](O)[C@H](C)O2)[C@H](C)[C@@H](O[C@@H]2O[C@H](C)C[C@H](N(C)C)[C@H]2O)[C@](C)(OC)C[C@@H](C)C(=O)[C@H](C)[C@@H](O)[C@]1(C)O` [CLARITHROMYCIN]: the MIC50 was 8 µg/mL (≈ 10.7 µM) in the assay on Streptococcus pyogenes [1], 4 µg/mL (≈ 5.35 µM) in the assay with Streptococcus pyogenes [2] and 8 µg/mL (≈ 10.7 µM) in the assay on Streptococcus pyogenes [3]. For the same compound, the MIC90 in the assay on Streptococcus pyogenes [1] stood at 16 µg/mL (≈ 21.4 µM); in the assay with Streptococcus pyogenes [2], 8 µg/mL (≈ 10.7 µM); in the assay with Streptococcus pyogenes [3] it was 8 µg/mL (≈ 10.7 µM).

With `CC[C@H]1OC(=O)[C@H](C)[C@@H](O[C@H]2C[C@@](C)(OC)[C@@H](O)[C@H](C)O2)[C@H](C)[C@@H](O[C@@H]2O[C@H](C)C[C@H](N(C)C)[C@H]2O)[C@](C)(O)C[C@@H](C)CN(C)[C@H](C)[C@@H](O)[C@]1(C)O` [AZITHROMYCIN], the MIC50 worked out at 8 µg/mL (≈ 10.7 µM) in the assay with Streptococcus pyogenes [1], 8 µg/mL (≈ 10.7 µM) in the assay on Streptococcus pyogenes [2] and 16 µg/mL (≈ 21.4 µM) in the assay with Streptococcus pyogenes [3]. Also, the MIC90 in the assay with Streptococcus pyogenes [1] was determined as 16 µg/mL (≈ 21.4 µM); against Streptococcus pyogenes [2], 16 µg/mL (≈ 21.4 µM); in the assay with Streptococcus pyogenes [3] it was 32 µg/mL (≈ 42.7 µM). In the assay on Streptococcus pyogenes [3], inhibition of growth (MIC) required 16 µg/mL (≈ 21.4 µM).

`CCC[C@@H]1C[C@@H](C(=O)N[C@@H]([C@H]2O[C@H](SC)[C@H](O)[C@@H](O)[C@H]2O)[C@H](C)Cl)N(C)C1` [CLINDAMYCIN]: the MIC50 was 0.06 µg/mL (≈ 0.141 µM) in the assay with Streptococcus pyogenes [1], 0.25 µg/mL (≈ 0.588 µM) with Streptococcus pyogenes [2] and 0.06 µg/mL (≈ 0.141 µM) in the assay on Streptococcus pyogenes [3]. The MIC90 against Streptococcus pyogenes [1] was 0.25 µg/mL (≈ 0.588 µM); in the assay on Streptococcus pyogenes [2], 0.25 µg/mL (≈ 0.588 µM); against Streptococcus pyogenes [3], 0.06 µg/mL (≈ 0.141 µM).

For `CC[C@H]1OC(=O)[C@H](C)[C@@H](O[C@H]2C[C@@](C)(OC)[C@@H](O)[C@H](C)O2)[C@H](C)[C@@H](O[C@@H]2O[C@H](C)C[C@H](N(C)C)[C@H]2O)[C@](C)(O)C[C@@H](C)C(=O)[C@H](C)[C@@H](O)[C@]1(C)O` [ERYTHROMYCIN], the values for the MIC50 against Streptococcus pyogenes [1], in the assay with Streptococcus pyogenes [2] and against Streptococcus pyogenes [3] were 16 µg/mL (≈ 21.8 µM), 8 µg/mL (≈ 10.9 µM) and 8 µg/mL (≈ 10.9 µM), respectively. Also, the MIC90 in the assay on Streptococcus pyogenes [1], with Streptococcus pyogenes [2] and against Streptococcus pyogenes [3] was 16 µg/mL (≈ 21.8 µM) each time. Moreover, in the assay with Streptococcus pyogenes [3], it took 8 µg/mL (≈ 10.9 µM) to inhibit growth (MIC).

Values taken from ChEMBL document CHEMBL1649186, “Characterization of macrolide efflux pump mef subclasses detected in clinical isolates of Streptococcus pyogenes isolated between 1999 and 2005” (2009).
